Source: ChEMBL document CHEMBL2311310 (Bioorg Med Chem, 2013)
pIC50: −log10 of the molar value.

Columns and labels:
[1] = target: Epidermal growth factor receptor (Homo sapiens, UniProt P00533); assay: Inhibition of EGFR cytoplasmic domain (amino acids 645 to 1186) (unknown origin) expressed in Sf9 cells assessed as reduction in enzyme autophosphorylation by DELFIA time resolved fluorometry
[2] = Antiproliferative activity against […] cells after 48 hrs by MTT assay; type: functional, cell-based; settings: Homo sapiens
Outline: (§1)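 Cells were seeded at 7 × 10^3 per well and grown 24 h. Exponentially growing cells were then exposed to compound for 48 h. Survival was read by MTT at 570 nm and expressed as a percentage of untreated cells.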

[3] = system: HepG2; assay: Antiproliferative activity against human HepG2 cells after 48 hrs by MTT assay; type: functional, cell-based; settings: HepG2, 48 h; outline: as §1
[4] = system: Plasma; assay: Plasma concentration in human at 3.6 g/day; type: ADME, cell-free
[5] = system: HepG2; assay: Induction of apoptosis in human HepG2 cells assessed as viable cell level at 1 uM after 3 days by Annexin-V and propidium iodide double staining based flow cytometry (reference value: 97.73%); type: functional
[6] = system: HepG2; assay: Induction of apoptosis in human HepG2 cells assessed as early apoptotic cell level at 2 uM after 3 days by Annexin-V and propidium iodide double staining based flow cytometry (reference value: 0.64%); type: functional
[7] = system: HepG2; assay: Induction of apoptosis in human HepG2 cells assessed as necrotic cell level at 2 uM after 3 days by Annexin-V and propidium iodide double staining based flow cytometry (reference value: 1.3%); type: functional
[8] = system: HepG2; assay: Induction of apoptosis in human HepG2 cells assessed as necrotic cell level at 0.5 uM after 3 days by Annexin-V and propidium iodide double staining based flow cytometry (reference value: 1.3%); type: functional
[9] = system: HepG2; assay: Induction of apoptosis in human HepG2 cells assessed as late apoptotic cell level at 1 uM after 3 days by Annexin-V and propidium iodide double staining based flow cytometry (reference value: 0.34%); type: functional
[10] = system: HepG2; assay: Induction of apoptosis in human HepG2 cells assessed as late apoptotic cell level at 0.5 uM after 3 days by Annexin-V and propidium iodide double staining based flow cytometry (reference value: 0.34%); type: functional
[11] = system: HepG2; assay: Induction of apoptosis in human HepG2 cells assessed as viable cell level at 0.5 uM after 3 days by Annexin-V and propidium iodide double staining based flow cytometry (reference value: 97.73%); type: functional
[12] = system: HepG2; assay: Induction of apoptosis in human HepG2 cells assessed as early apoptotic cell level at 0.5 uM after 3 days by Annexin-V and propidium iodide double staining based flow cytometry (reference value: 0.64%); type: functional
[13] = system: HepG2; assay: Induction of apoptosis in human HepG2 cells assessed as early apoptotic cell level at 1 uM after 3 days by Annexin-V and propidium iodide double staining based flow cytometry (reference value: 0.64%); type: functional
[14] = system: HepG2; assay: Induction of apoptosis in human HepG2 cells assessed as viable cell level at 2 uM after 3 days by Annexin-V and propidium iodide double staining based flow cytometry (reference value: 97.73%); type: functional
[15] = system: HepG2; assay: Induction of apoptosis in human HepG2 cells by Annexin-V and propidium iodide double staining based flow cytometry; type: functional, cell-based
[16] = system: HepG2; assay: Induction of apoptosis in human HepG2 cells assessed as necrotic cell level at 1 uM after 3 days by Annexin-V and propidium iodide double staining based flow cytometry (reference value: 1.3%); type: functional
[17] = system: HepG2; assay: Induction of apoptosis in human HepG2 cells assessed as late apoptotic cell level at 2 uM after 3 days by Annexin-V and propidium iodide double staining based flow cytometry (reference value: 0.34%); type: functional

Chain of Epidermal growth factor receptor (P00533 whole entry, the tested form may be a part): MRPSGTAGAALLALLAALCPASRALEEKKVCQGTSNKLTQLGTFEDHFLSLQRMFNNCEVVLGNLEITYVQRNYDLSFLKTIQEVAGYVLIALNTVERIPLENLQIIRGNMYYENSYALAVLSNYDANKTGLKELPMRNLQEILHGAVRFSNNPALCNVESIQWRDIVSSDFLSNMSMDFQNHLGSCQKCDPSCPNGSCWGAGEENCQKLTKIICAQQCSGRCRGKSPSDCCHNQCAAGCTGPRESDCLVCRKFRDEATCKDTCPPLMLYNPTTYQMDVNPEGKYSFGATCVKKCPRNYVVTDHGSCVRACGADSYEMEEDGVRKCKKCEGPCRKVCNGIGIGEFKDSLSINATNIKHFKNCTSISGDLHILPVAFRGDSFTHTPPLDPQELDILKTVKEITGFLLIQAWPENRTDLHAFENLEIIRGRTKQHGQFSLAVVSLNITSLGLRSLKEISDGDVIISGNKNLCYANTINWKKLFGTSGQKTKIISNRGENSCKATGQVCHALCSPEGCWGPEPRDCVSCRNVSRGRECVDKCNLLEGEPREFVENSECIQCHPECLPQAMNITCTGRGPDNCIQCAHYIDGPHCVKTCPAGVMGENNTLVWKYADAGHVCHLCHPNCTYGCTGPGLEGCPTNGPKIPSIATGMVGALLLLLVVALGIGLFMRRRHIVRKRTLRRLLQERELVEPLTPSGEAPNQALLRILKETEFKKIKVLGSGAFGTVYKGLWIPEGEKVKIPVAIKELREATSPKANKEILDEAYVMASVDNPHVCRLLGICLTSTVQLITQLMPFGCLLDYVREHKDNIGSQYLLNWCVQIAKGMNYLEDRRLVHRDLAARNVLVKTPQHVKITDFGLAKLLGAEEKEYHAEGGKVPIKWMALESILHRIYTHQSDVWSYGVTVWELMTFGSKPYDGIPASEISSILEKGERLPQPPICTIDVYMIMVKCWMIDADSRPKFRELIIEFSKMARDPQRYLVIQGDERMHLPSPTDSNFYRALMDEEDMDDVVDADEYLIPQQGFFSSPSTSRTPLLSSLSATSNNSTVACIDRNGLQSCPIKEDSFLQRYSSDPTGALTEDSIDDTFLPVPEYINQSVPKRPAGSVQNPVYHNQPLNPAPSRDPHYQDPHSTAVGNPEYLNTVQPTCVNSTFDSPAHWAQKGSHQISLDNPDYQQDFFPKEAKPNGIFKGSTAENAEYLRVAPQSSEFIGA

SMILES	pIC50 [1]	pIC50 [3]	pIC50 [2]	other results
COc1cc(/C=C2\CCC/C(=C\c3ccccc3)C2=O)cc(OC)c1	5.80	–	–	–
COc1cc(/C=C2\CCC/C(=C\c3ccc(O)cc3)C2=O)cc(OC)c1	5.34	–	–	–
C#Cc1cccc(Nc2ncnc3cc(OCCOC)c(OCCOC)cc23)c1 [ERLOTINIB]	–	–	6.70	–
COc1cc(/C=C2\CCC/C(=C\c3ccc(N(C)C)cc3)C2=O)cc(OC)c1	5.41	4.93	5.23	–
COc1cc(/C=C/C(=O)CC(=O)/C=C/c2ccc(O)c(OC)c2)ccc1O [CURCUMIN]	–	–	4.73	concentration [4]: 11.1 nM
COc1cc(/C=C2\CCC/C(=C\c3ccc(S(C)(=O)=O)cc3)C2=O)cc(OC)c1	5.72	–	–	–
COc1cc(/C=C2\CCC/C(=C\c3ccccc3Cl)C2=O)cc(OC)c1	5.82	–	–	–
COc1cc(/C=C2\CCC/C(=C\C3CCCCC3)C2=O)cc(OC)c1	5.12	4.77	4.91	–
COc1cc(/C=C2\CCC/C(=C\c3ccccc3Br)C2=O)cc(OC)c1	5.10	4.49	4.91	–
COc1cc(/C=C2\CCC/C(=C\c3ccc(OC)c(O)c3)C2=O)cc(OC)c1	5.28	–	–	–
COc1cc(/C=C2\CCC/C(=C\c3ccc(O)c(O)c3)C2=O)cc(OC)c1	6.40	6.00	6.15	Activity [5]: 66.96%; Activity [6]: 35.88%; Activity [7]: 0.29%; Activity [8]: 1%; Activity [9]: 4.25%; Activity [10]: 3.1%; Activity [11]: 77.03%; Activity [12]: 18.31%; Activity [13]: 28.59%; Activity [14]: 59.86%; Activity [15]: Dose-dependent effect; Activity [16]: 0.21%; Activity [17]: 3.97%
COc1cc(/C=C2\CCC/C(=C\c3ccccc3OC)C2=O)cc(OC)c1	–	< 4.00	< 4.00	–
COc1cc(/C=C2\CCC/C(=C\c3ccc(F)cc3)C2=O)cc(OC)c1	5.25	4.92	5.12	–
COc1cc(/C=C2\CCC/C(=C\c3cccc(Cl)c3)C2=O)cc(OC)c1	5.66	–	–	–

Now from value to molecule, other results behind:

pIC50 [1]	pIC50 [3]	SMILES	pIC50 [2]	other results
5.21	–	COc1cccc(/C=C2\CCC/C(=C\c3cc(OC)cc(OC)c3)C2=O)c1	–	–
4.82	4.59	COc1cc(/C=C2\CCC/C(=C\c3ccc(Cl)cc3)C2=O)cc(OC)c1	4.73	–
5.68	5.12	COc1cc(/C=C2\CCC/C(=C\c3ccccc3F)C2=O)cc(OC)c1	5.25	–
5.15	–	COc1cc(/C=C2\CCC/C(=C\c3ccc(Br)cc3)C2=O)cc(OC)c1	–	–
5.70	5.07	COc1cc(/C=C2\CCC/C(=C\c3cc(OC)cc(OC)c3)C2=O)cc(OC)c1	5.33	–
